MT1-MMP act inh = blockers of MT1-MMP proenzyme processing, primary screen, HT1080 RFP-PRO-GFP cells, GFP/RFP fluorescence; Matrix metalloproteinase-14 (Homo sapiens), P50281; GFP/RFP ratio fluorescence, overnight; percent of plate control window, DMSO zero; GFP/RFP ratio change, % at 20 µM; 360,000 tested, 0.061% active; AID 651647, 2012;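 active = GFP/RFP ratio change of at least 30% with cell ATP level not reduced by more than half and red fluorescence within 50% of control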
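Compound: 20 µM single dose, 1% DMSO / System: HT1080 RFP-PRO-GFP cells / Controls: DMSO and RFP-L50D-GFP cell wells / Read-out basis: GFP/RFP fluorescence ratio / Schedule: overnight compound exposure at 37 °C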
NR1D1 modulator = modulators of Rev-erb alpha DNA binding, primary screen, biochemical, FITC-DNA, fluorescence polarization, uHTS. AID 1259318, 2017. 370,000 tested, 0.79% active. Nuclear receptor subfamily 1 group D member 1 (Homo sapiens), P20393. Rev-erbα–FITC-DNA binding, 90 min. activity, % at 10 µM;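 active = activity above about 14%, limit read from the data; passing the limit was not always enough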;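 also: 0% = DMSO wells with 35 nM protein and 100% = DMSO wells with 750 nM protein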
Target sequence (P20393 whole entry, looked up): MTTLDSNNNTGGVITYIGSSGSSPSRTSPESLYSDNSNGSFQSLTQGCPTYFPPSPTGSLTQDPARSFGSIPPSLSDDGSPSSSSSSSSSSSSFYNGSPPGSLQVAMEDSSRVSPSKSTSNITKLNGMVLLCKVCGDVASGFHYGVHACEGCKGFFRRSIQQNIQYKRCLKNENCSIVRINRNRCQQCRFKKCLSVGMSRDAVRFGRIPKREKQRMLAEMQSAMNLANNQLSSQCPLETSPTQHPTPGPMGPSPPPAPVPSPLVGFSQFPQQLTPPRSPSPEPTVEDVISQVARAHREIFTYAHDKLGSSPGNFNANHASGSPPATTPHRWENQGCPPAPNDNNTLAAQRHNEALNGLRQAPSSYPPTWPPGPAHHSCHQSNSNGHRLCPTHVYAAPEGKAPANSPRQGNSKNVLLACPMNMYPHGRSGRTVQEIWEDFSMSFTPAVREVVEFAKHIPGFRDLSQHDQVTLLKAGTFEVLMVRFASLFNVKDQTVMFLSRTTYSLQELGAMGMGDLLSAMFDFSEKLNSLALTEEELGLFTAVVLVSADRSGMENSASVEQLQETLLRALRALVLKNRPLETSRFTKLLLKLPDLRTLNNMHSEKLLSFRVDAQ
NR2E3 ag-1 = inhibitors of NR2E3-RetCOR corepressor binding, primary screen, NR2E3 agonist project, biochemical, TR-FRET, GST-NR2E3, biotin-RetCOR | Photoreceptor-specific nuclear receptor (Homo sapiens), Q9Y5X4 | 1536-well | inhibition of corepressor binding, % at 4.78 µM | 320,000 tested, 0.12% active;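 active = percent inhibition above the cutoff of mean plus 3 SD of all tested compounds, set per screening campaign, cut at about 20% in these data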;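 also: 0% = DMSO wells and 100% = biotin wells as full block of FRET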
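system = GST-tagged NR2E3 plus biotinylated RetCOR corepressor | input = 1.35 nM GST-NR2E3 | also added = 7 nM biotin-RetCOR | schedule = 5 h incubation at 4 °C | measured by = TR-FRET with europium anti-GST and streptavidin-D2, 340 nm excitation | read-out = percent loss of FRET ratio relative to control wells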
PG9 binder = binders of HIV-1 gp120 antibody PG9, primary screen, biochemical, TR-FRET. HIV-1 gp120 / PG9 antibody interaction. TR-FRET gp120-PG9 antibody binding. inhibition, % at 6.7 µM. 360,000 tested, 0.43% active. AID 624416, 2012; in the data active = inhibition above about 8.5%
SKN-1 block = suppressors of acrylamide-induced Pgst-4::GFP reporter in worms, primary screen, SKN-1 inhibitor project, whole organism, uHTS, GFP/RFP fluorescence ratio, strain VP596. C. elegans VP596 Pgst-4::GFP/RFP ratio, 24 h. inhibition, % at 21.8 µM. 360,000 tested, 0.49% active. AID 624304, 2012;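 active = interference check ratio from 0.5 to 1.5 plus GFP to RFP signal ratio inhibition reaching or exceeding a fixed threshold, cut at about 30% in these data, passing the limit was not always enough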
NR2E3 ag-2 = NR2E3 agonists in two-hybrid cells, primary screen, cell-based, luminescence, CHO-S, Gal4-NCOR/VP16-NR2E3; AID 602229, 2012; 360,000 tested, 0.35% active; inhibition of corepressor binding, % at 3.98 µM; Photoreceptor-specific nuclear receptor (Homo sapiens), Q9Y5X4; luciferase;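 active = inhibition above the mean of all tested compounds plus 3 SD, cut at about 70% in these data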;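 also: 0% = DMSO with NR2E3 transfected cells and 100% = cells lacking NR2E3 construct; higher means lower luciferase signal from less NR2E3 corepressor binding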
NR2E3 ag conf = NR2E3 agonist confirmation in cells, cell-based, luminescence, CHO-S two-hybrid; shares compounds with NR2E3 ag-2; CHO-S mammalian two-hybrid NR2E3-NCOR, luciferase luminescence; inhibition, % at 3.98 µM; 2,300 tested, 51% active;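 active = average inhibition above a cutoff equal to the mean inhibition of all tested compounds plus one SD, cut at about 70% in these data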;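 also: 0% = DMSO in NR2E3 cells and 100% = DMSO in cells lacking NR2E3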
VP16 counter = GAL4-VP16 reporter modulators, confirmation, counter-screen for NR2E3 agonist project, cell-based, luminescence, CHO-S, high throughput. shares compounds with NR2E3 ag-2. CHO-S GAL4-VP16 luciferase reporter. inhibition, % at 3.98 µM. 2,300 tested, 29% active. AID 624379, 2012;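 active = mean inhibition above a cutoff equal to the average over all tested compounds plus one standard deviation, cut at about 70% in these data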;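 also: luciferase from a UAS reporter driven by GAL4-VP16 transactivation; 0% = DMSO with VP16-transfected cells and 100% = DMSO with cells lacking VP16; higher means less reporter light so more repression of VP16 activity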
* hit, by the source's call; . = not tested or not shown. Only some compounds are listed: those with a hit (about 1.9% of all), similar ones and a draw of the others.

SMILES | MT1-MMP act inh | NR1D1 modulator | NR2E3 ag-1 | PG9 binder | SKN-1 block | NR2E3 ag-2 | NR2E3 ag conf | VP16 counter
COc1ccc(C(=O)Nc2ccc3ccccc3c2)c(OC)c1 | -1 | -4 | -2 | 0 | 7 | -112 | . | .
O=S(=O)(Nc1cccnc1Cl)c1ccc(-c2ccccc2)cc1 | 2 | -2 | 0 | 0 | 13 | 64 | 53 | 45
CC1(C)[C@H]2CC[C@]1(C)C(=O)C2 | . | -1 | . | . | . | . | . | .
CCCC[C@@H](CC)COC(=O)/C=C/c1ccc(OC)cc1 | . | 4 | . | . | . | . | . | .
OC(c1ccccc1)(c1ccccc1)C1CCN(CCCOc2cccnc2)CC1 | . | -2 | . | -3 | . | . | . | .
Cc1nc(NC(=O)c2ccco2)sc1C(=O)Nc1ccc(Br)cc1 | 2 | . | 7 | . | 2 | 54 | 64 | 22
CC(=O)N1c2ccc(S(=O)(=O)N3CCC(C(=O)Nc4cccc(Cl)c4)CC3)cc2CC1C (stereo not given) | 0 | 5 | 2 | -1 | 22 | 78* | 74* | 52
CC[n+]1c(/C=C/c2ccc(N(C)C)cc2)ccc2ccccc21 | 74 | -8 | -25 | -50 | 82 | 21 | . | .
OC(c1ccc(Cl)c(F)c1)c1ncc(-c2cccc(F)c2)[nH]1 (stereo not given) | 4 | -4 | . | 1 | 21 | 73* | 66 | 47
Cc1ccc(S(=O)(=O)N2[C@@H](c3ccc(Cl)c(Cl)c3)C(C(=O)O)=C[C@H]2CC2CCCC2)cc1 | 9 | -4 | . | 1 | 0 | 88* | 82* | 47
COc1ccc(CNC(=O)OC2CC3CC2[C@H]2CCCCN2C3)cc1 (stereo not given in full) | . | 0 | . | . | . | . | . | .
Nc1[nH]c(C(=O)c2ccc(Br)cc2)c(-c2ccc(Cl)cc2[N+](=O)[O-])c1C(=O)NCCc1c[nH]c2ccccc12 | . | 2 | . | 1 | . | . | . | .
CN=c1scc(-c2ccccc2F)n1/N=C/c1ccc[nH]1 | -3 | 1 | -1 | -6 | 30 | 97* | 90* | 80*
Cc1nc(NC(=O)C2CC3CCCC(C2)C3=O)sc1C (stereo not given) | 1 | 3 | 2 | 0 | 33* | -94 | . | .
Cc1cc(-n2c(C)cc(C(=O)CSc3ncnc4ccccc34)c2C)no1 | 2 | 6 | 3 | 0 | -14 | 92* | 97* | 86*
CC(=O)c1c(C)oc2ccc(N(C(C)=O)S(=O)(=O)c3cccc4cccnc34)cc12 | -18 | -3 | 1 | -1 | 1 | 86* | 94* | 74*
Cc1cc(C(=O)O)c(C)o1 | . | 6 | . | . | . | . | . | .
Cc1ccc(S(=O)(=O)N(C)[C@H]2C[C@H]3c4cc(-c5ccc6c(c5)OCO6)ccc4CCN3C[C@H]2[C@H](C)O)cc1 | . | 1 | . | -1 | . | . | . | .
O=S1(=O)N[C@H](Cc2ccccc2)COc2cccc(NCCO)c21 | . | -3 | . | -2 | . | . | . | .
CC(O)(c1ccncc1)c1nc(-c2cccc(C(F)(F)F)c2)cs1 (stereo not given) | -29 | -4 | . | 1 | 21 | 85* | 93* | 74*
CC(C)OC(=O)N(C)C[C@H]1OCc2cn(nn2)CCCC(=O)N([C@@H](C)CO)C[C@@H]1C | . | 1 | . | -1 | . | . | . | .
CCN1CCN(Cc2ccc(NC(=O)c3ccc(C)c(NC(=O)c4ccno4)c3)cc2C(F)(F)F)CC1 | -6 | -3 | 2 | -3 | 12 | 37 | 55 | 15
COc1ccc(OC)c(S(=O)(=O)Nc2ccc(Oc3ccccc3)cc2)c1 | -2 | -1 | 3 | -2 | 0 | 65 | 80* | 57
Cc1ccc(-c2nc3ccccc3s2)cc1NC(=S)NC(=O)c1ccccc1 | 5 | -1 | 0 | 0 | 10 | -118 | . | .
Cc1c(C(C)C)c(=O)n(-c2ccc(S(=O)(=O)N3CCOCC3)cc2)n1C | 10 | -1 | 0 | -2 | 3 | 11 | . | .
SMILES | MT1-MMP act inh | NR1D1 modulator | NR2E3 ag-1 | PG9 binder | SKN-1 block | NR2E3 ag-2 | NR2E3 ag conf | VP16 counter
COc1ccc(CNS(=O)(=O)c2ccc3c(c2)CCN3C(=O)C2CCC2)cc1 | 1 | -8 | -2 | 0 | -15 | 51 | 27 | 43
C/C(=N\NC(=S)NCc1ccccc1)c1ccc(C(C)(C)C)cc1 | -1 | 0 | 1 | -1 | 6 | -7 | . | .
FC(F)Sc1ccc(NC(=S)N2CCN(c3ccccn3)CC2)cc1 | 2 | 3 | . | -2 | 1 | 61 | 87* | 45
Cc1nn(C)c(Cl)c1NC(=O)OCc1ccc(Cl)cc1Cl | 8 | 1 | 2 | -2 | 13 | 67 | 91* | 67
C/C(=N\NC(=S)NCCc1ccccc1)c1ccc(Cl)cc1Cl | 1 | 8 | 2 | -1 | -5 | -34 | . | .
CCOC(=O)CC1(Cc2ccccc2)Oc2ccccc2O1 | . | 5 | . | 0 | . | . | . | .
COCC1CCCCN1C(=O)c1cc(COc2ccc3ncccc3c2)on1 (stereo not given) | 3 | 7 | 6 | -2 | 4 | 104* | 91* | 76*
COc1ccc(CNC(=O)c2ccc(Cl)c(S(=O)(=O)N3CCOCC3)c2)cc1OC | 5 | . | 1 | . | 3 | 56 | 49 | 52
COC1=CC(=O)c2nc(Cl)ccc2C1=O | -39 | -2 | . | 0 | 0 | 64 | 36 | 33
CCC(NC(=O)Nc1nnc(C(F)(F)F)s1)(C(F)(F)F)C(F)(F)F | -19 | -5 | 5 | 0 | -13 | 104* | 97* | 90*
C=CCn1c(C)cc(C(=O)COc2ccc(C)nc2[N+](=O)[O-])c1C | 3 | -2 | 0 | -1 | 9 | 71* | 71* | 53
COc1ccc(C2CC(=O)C(c3cccc(F)c3)=CN2Cc2ccccc2)cc1 (stereo not given) | . | 12 | . | -1 | . | . | . | .

High-throughput results as filed in PubChem.
